One may read the IC50 as the concentration that gives 50% inhibition.

The values below come from ChEMBL document CHEMBL4184148 (Bioorg Med Chem Lett, 2017).

Bounds are passed on as bounds.

Assay [1] has as its target Receptor tyrosine-protein kinase erbB-2 (Homo sapiens) (UniProt P04626). Description: Binding affinity to wild-type human partial length ERBB2 (K646 to V1225 residues) expressed in HEK293 cells at 1 uM by Kinomescan method relative to control. The class given is cell-based.
Assay [2] concerns the target Bone morphogenetic protein receptor type-2 (Homo sapiens) (UniProt Q13873). Nature of the assay: Binding affinity to wild-type human partial length BMPR2 (R179 to Q526 residues) expressed in HEK293 cells at 1 uM by Kinomescan method relative to control. The class given is cell-based.
The target of assay [3] is Mitogen-activated protein kinase 1 (Homo sapiens) (UniProt P28482). Description: Binding affinity to wild-type human full length ERK2 (M1 to S360 residues) expressed in Escherichia coli BL21 at 1 uM by Kinomescan method relative to control. In a few lines:
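Run as one kinome-wide competition binding panel with each compound at a single fixed concentration. Results were plotted as a kinome-wide selectivity map.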

The target in assay [4] is Non-receptor tyrosine-protein kinase TNK1 (Homo sapiens) (UniProt Q13470). Description: Binding affinity to wild-type human full length TNK1 (M1 to P661 residues) expressed in Escherichia coli BL21 at 1 uM by Kinomescan method relative to control. In a few lines: (§1)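 Kinome-wide competition binding panel run by an outside provider, with each compound tested at a single concentration. Activity is read against the kinase panel.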
Non-receptor tyrosine-protein kinase TNK1 (Homo sapiens), sequence (Q13470 whole entry, the tested form may be a part): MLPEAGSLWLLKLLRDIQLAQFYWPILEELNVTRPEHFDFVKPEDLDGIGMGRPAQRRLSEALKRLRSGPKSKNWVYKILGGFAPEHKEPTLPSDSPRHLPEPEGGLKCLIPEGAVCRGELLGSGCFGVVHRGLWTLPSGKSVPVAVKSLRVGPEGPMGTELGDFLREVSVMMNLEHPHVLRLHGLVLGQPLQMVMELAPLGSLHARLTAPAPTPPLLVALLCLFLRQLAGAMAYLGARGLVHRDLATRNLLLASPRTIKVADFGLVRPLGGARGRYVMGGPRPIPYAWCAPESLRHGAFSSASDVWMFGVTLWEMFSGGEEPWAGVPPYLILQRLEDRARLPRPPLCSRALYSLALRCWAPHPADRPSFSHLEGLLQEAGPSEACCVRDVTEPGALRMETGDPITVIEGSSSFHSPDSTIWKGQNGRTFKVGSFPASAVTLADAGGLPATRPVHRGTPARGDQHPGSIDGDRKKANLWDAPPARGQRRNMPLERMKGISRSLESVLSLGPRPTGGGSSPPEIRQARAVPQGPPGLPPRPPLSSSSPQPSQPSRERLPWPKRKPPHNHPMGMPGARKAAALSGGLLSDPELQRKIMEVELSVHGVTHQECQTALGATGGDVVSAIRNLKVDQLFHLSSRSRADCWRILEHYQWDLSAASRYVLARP

Assay [5] relates to ALK tyrosine kinase receptor (Homo sapiens), Q9UM73 [L1196M]. Description: Binding affinity to […] human partial length ALK L1196M mutant (I1088 to E1409 residues) expressed in HEK293 cells at 1 uM by Kinomescan method relative to control. The class given is cell-based.
The subject of assay [6] is Phosphatidylinositol 4,5-bisphosphate 3-kinase catalytic subunit alpha isoform (Homo sapiens), P42336 [M1043I]. Description: Binding affinity to human partial length PIK3CA M1043I mutant (R108 to N1068 residues) expressed in HEK293 cells at 1 uM by Kinomescan method relative to control. The class given is cell-based.
The target of assay [7] is Calcium/calmodulin-dependent protein kinase type 1B (Homo sapiens) (UniProt Q6P2M8). Nature of the assay: Binding affinity to wild-type human partial length CAMK1B (W9 to A311 residues) expressed in HEK293 cells at 1 uM by Kinomescan method relative to control. The class given is cell-based.
In assay [8] the target is Serine/threonine-protein kinase TAO1 (Homo sapiens) (UniProt Q7L7X3). Nature of the assay: Binding affinity to wild-type human partial length TAOK1 (M1 to A320 residues) expressed in HEK293 cells at 1 uM by Kinomescan method relative to control. The class given is cell-based.
The test system of another assay is HeLa. Description: Cytotoxicity against human HeLa cells assessed as reduction in cell viability after 72 hrs by CellTiter-Glo assay. The class given is functional, cell-based. Put shortly:
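Cells were treated across a dose-response range for 72 h, and viability was read by CellTiter-Glo luminescence. Measurements were made in triplicate and reported with standard error.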

Assay [9] has as its system Serine/threonine-protein kinase B-raf (Homo sapiens), P15056 [V600E]. Description: Binding affinity to human partial length BRAF V600E mutant (S429 to E741 residues) expressed in HEK293 cells at 1 uM by Kinomescan method relative to control. The class given is cell-based.
The target of assay [10] is Tyrosine-protein kinase receptor UFO (Homo sapiens) (UniProt P30530). Description: Binding affinity to wild-type human partial length AXL (R497 to Y821 residues) expressed in Escherichia coli BL21 at 1 uM by Kinomescan method relative to control.
Assay [11] addresses Aurora kinase C (Homo sapiens) (UniProt Q9UQB9). Description: Binding affinity to wild-type human full length AURKC (M1 to S275 residues) expressed in Escherichia coli BL21 at 1 uM by Kinomescan method relative to control.
Assay [12] has as its target Receptor-type tyrosine-protein kinase FLT3 (Homo sapiens) (UniProt P36888). Nature of the assay: Binding affinity to wild-type human partial length FLT3 (V592 to Y969 residues) expressed in Escherichia coli BL21 at 1 uM by Kinomescan method relative to control.
Assay [13] has as its target Tyrosine-protein kinase JAK3 (Homo sapiens) (UniProt P52333). Description: Binding affinity to wild-type human partial length JAK3 JH1 catalytic domain (I781 to S1124 residues) expressed in HEK293 cells at 1 uM by Kinomescan method relative to control. The class given is cell-based.
Assay [14] deals with Mitogen-activated protein kinase kinase kinase 3 (Homo sapiens) (UniProt Q99759). Nature of the assay: Binding affinity to wild-type human partial length MAP3K3 (E320 to Y626 residues) expressed in HEK293 cells at 1 uM by Kinomescan method relative to control. The class given is cell-based.
Mitogen-activated protein kinase kinase kinase 3 (Homo sapiens), sequence (Q99759 whole entry, the tested form may be a part): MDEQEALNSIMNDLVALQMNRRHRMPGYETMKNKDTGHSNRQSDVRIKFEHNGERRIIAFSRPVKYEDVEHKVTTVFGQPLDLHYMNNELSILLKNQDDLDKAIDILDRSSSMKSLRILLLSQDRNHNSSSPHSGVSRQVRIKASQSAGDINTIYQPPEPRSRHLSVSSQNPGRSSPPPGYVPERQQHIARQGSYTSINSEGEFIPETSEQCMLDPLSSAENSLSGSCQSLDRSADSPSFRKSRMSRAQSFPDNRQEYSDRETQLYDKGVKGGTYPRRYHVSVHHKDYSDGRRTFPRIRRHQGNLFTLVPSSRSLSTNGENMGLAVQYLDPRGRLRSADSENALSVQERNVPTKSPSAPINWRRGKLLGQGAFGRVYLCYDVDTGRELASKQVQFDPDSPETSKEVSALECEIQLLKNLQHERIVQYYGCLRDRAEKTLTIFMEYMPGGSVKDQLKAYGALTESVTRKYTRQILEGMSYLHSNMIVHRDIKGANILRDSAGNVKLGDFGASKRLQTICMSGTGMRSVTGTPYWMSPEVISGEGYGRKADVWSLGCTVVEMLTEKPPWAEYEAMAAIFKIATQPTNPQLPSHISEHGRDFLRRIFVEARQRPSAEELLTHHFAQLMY
The next assay has as its target T1, Aurora kinase A (Homo sapiens, UniProt O14965).
T1 sequence (O14965 whole entry): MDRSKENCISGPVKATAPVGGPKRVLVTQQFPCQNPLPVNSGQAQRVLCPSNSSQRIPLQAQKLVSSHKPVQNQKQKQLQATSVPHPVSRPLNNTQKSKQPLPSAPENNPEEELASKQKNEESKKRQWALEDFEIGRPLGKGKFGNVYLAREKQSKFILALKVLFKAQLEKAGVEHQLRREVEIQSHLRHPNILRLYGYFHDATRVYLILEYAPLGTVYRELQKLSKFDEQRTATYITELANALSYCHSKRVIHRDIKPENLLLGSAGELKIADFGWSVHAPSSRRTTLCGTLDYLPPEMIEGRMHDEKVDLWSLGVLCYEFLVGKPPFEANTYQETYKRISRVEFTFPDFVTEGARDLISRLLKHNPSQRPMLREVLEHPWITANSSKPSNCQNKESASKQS
Nature of the assay: Inhibition of recombinant full length His-tagged human Aurora A expressed in baculovirus expression system by Z'LYTE assay. In a few lines:
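Z'LYTE biochemical kinase assay with ATP at the Km for each kinase. IC50 determined from the assay and reported ± standard error.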

The target in assay [15] is Serine/threonine-protein kinase ULK2 (Homo sapiens) (UniProt Q8IYT8). Description: Binding affinity to wild-type human partial length ULK2 (M1 to S301 residues) expressed in HEK293 cells at 1 uM by Kinomescan method relative to control. The class given is cell-based.
The target in assay [16] is Tyrosine-protein kinase ABL1 (Homo sapiens) (UniProt P00519). Nature of the assay: Binding affinity to wild-type human non-phosphorylated ABL1 (S229 to K512 residues) expressed in HEK293 cells at 1 uM by Kinomescan method relative to control. The class given is cell-based.
Assay [17] deals with Serine/threonine-protein kinase 32A (Homo sapiens) (UniProt Q8WU08). Description: Binding affinity to wild-type human full length YANK1 (M1 to L396 residues) expressed in HEK293 cells at 1 uM by Kinomescan method relative to control. The class given is cell-based. In a few lines:
as §1

For assay [18], the target named is Ribosomal protein S6 kinase alpha-4 (Homo sapiens) (UniProt O75676). Description: Binding affinity to wild-type human partial length N-terminal RPS6KA4 kinase domain 1 expressed in Escherichia coli BL21 at 1 uM by Kinomescan method relative to control.
Assay [19] has as its target Serine/threonine-protein kinase haspin (Homo sapiens) (UniProt Q8TF76). Nature of the assay: Binding affinity to wild-type human partial length HASPIN (I452 to K798 residues) expressed in HEK293 cells at 1 uM by Kinomescan method relative to control. The class given is cell-based.
Assay [20] concerns Tyrosine-protein kinase ABL1 (Homo sapiens), P00519 [Y253F]. Nature of the assay: Binding affinity to human phosphorylated ABL1 Y253F mutant (S229 to K512 residues) expressed in HEK293 cells at 1 uM by Kinomescan method relative to control. The class given is cell-based.

Bone morphogenetic protein receptor type-2 (Homo sapiens), sequence (Q13873 whole entry, the tested form may be a part): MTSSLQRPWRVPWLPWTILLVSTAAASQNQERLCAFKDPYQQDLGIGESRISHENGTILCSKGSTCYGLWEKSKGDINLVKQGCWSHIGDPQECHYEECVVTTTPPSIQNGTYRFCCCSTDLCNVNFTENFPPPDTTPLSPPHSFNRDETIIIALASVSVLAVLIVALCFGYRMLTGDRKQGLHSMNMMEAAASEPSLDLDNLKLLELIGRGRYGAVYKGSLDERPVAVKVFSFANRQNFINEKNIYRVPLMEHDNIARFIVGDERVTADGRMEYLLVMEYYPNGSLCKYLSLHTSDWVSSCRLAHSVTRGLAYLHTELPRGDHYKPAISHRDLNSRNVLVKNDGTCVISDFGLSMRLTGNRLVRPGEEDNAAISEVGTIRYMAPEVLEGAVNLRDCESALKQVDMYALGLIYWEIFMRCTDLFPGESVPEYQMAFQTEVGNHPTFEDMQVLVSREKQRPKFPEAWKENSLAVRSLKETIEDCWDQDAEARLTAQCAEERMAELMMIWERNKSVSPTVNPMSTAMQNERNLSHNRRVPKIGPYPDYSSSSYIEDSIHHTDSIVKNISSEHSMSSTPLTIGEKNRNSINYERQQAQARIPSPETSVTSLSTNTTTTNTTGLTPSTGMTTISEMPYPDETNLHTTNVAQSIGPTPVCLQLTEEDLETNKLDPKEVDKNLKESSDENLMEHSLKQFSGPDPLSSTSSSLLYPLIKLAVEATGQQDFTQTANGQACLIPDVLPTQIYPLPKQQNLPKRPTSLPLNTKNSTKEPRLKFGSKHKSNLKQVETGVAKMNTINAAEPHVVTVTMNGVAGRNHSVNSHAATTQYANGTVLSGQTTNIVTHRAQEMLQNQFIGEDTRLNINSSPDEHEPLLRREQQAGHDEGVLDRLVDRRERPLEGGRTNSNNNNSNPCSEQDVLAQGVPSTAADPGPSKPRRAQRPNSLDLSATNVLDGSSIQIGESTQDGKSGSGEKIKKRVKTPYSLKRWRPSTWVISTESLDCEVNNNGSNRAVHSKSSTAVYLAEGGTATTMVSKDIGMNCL
Receptor-type tyrosine-protein kinase FLT3 (Homo sapiens), sequence (P36888 whole entry, the tested form may be a part): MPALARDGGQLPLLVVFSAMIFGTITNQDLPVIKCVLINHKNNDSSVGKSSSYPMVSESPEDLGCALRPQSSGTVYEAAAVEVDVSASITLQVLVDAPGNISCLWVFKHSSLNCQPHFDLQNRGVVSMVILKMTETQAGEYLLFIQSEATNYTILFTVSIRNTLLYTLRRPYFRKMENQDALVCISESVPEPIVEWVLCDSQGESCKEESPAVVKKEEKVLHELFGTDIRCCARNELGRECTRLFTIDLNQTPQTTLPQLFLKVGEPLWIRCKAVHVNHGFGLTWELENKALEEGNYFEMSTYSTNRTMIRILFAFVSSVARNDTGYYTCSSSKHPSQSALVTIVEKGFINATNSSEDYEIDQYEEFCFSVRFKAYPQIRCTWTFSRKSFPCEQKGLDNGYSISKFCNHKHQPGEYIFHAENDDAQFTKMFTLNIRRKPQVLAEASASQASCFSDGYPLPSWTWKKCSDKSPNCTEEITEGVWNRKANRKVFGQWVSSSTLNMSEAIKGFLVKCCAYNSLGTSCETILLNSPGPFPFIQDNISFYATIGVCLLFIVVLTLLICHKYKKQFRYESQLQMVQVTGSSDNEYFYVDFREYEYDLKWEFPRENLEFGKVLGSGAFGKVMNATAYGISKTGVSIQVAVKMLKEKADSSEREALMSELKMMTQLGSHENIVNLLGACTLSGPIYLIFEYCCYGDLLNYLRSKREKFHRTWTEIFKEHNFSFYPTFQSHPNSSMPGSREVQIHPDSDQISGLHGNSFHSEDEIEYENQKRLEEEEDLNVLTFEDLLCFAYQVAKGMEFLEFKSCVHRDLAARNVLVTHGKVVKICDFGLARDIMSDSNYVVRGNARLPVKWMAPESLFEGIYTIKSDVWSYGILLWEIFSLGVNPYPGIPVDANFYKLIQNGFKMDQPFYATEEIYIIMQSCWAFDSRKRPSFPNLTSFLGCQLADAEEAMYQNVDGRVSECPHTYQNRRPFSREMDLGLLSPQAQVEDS
Receptor tyrosine-protein kinase erbB-2 (Homo sapiens), sequence (P04626 whole entry, the tested form may be a part): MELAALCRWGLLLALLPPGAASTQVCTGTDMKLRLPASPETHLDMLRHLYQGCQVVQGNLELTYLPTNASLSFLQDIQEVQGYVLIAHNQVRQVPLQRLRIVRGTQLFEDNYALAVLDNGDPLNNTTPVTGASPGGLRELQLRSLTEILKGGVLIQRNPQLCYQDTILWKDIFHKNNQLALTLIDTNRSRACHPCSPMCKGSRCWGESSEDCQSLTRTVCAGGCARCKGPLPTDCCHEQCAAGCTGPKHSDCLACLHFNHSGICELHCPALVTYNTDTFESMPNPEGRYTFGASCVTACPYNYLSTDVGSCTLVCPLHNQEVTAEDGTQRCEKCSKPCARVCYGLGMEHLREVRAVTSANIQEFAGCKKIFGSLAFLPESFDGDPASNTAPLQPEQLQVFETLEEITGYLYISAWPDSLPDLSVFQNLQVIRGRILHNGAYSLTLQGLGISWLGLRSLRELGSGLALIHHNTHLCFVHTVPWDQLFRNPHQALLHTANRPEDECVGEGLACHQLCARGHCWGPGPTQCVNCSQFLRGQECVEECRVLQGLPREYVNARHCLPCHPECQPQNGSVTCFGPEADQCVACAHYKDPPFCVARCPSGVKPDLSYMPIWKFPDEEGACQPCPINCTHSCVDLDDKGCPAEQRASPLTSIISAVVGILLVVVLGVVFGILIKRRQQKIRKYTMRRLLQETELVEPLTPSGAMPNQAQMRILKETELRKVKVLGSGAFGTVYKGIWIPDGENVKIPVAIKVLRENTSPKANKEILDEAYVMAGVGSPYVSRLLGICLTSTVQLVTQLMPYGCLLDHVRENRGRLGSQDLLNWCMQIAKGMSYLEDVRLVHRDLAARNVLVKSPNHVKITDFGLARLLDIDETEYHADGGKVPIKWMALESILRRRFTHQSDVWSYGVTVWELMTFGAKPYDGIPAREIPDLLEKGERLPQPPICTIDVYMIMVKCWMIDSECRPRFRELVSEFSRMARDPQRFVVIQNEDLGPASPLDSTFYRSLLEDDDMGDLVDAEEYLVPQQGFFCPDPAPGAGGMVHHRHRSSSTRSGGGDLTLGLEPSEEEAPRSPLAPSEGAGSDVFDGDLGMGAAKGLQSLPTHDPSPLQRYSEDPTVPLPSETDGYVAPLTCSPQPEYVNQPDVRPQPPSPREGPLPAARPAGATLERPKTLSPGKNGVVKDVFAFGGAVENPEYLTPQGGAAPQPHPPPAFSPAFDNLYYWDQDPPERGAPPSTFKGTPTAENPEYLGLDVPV
Serine/threonine-protein kinase 32A (Homo sapiens), sequence (Q8WU08 whole entry, the tested form may be a part): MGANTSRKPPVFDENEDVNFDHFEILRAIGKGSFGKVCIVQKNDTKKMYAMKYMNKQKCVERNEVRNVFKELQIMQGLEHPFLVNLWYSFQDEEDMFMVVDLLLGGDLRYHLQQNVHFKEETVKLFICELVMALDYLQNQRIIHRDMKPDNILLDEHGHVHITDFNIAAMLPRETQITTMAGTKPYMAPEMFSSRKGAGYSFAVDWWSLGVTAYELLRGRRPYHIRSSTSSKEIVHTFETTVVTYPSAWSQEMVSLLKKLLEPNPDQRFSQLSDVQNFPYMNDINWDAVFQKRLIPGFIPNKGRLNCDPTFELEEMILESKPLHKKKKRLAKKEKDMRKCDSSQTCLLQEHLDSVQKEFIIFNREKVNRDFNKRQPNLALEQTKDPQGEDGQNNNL

Turning to `CCC(=O)Nc1ccc(C(=O)Nc2ccc(Nc3ncc4c(n3)N(C)c3ccc(C)cc3C(=O)N4C)cc2)cc1`, the Activity in assay [1] was determined as 100%; in assay [2], 77%; in assay [3], 87%; in assay [4], 71%; in assay [5], 96%; in [6], 83%. Moreover, the Activity came to 45% in assay [7]; 89% in assay [8]; 100% in [9]; 87% in [10]; 1.3% in assay [11]; 100% in [12]. Besides, the Activity in [13] amounted to 100%; in assay [14] it was 63%; in assay [15], 82%; in [16] it was 67%; in assay [17], 82%; in assay [18] it was 95%. In addition, the figures for the Activity in assay [19] and in assay [20] were 100% and 3.5%, respectively. Moreover, the IC50 is below 0.001 µM in the assay with HeLa and 0.052 µM on Aurora kinase A.

`C=CC(=O)Nc1ccc(C(=O)Nc2ccc(Nc3ncc4c(n3)N(C)c3ccc(C)cc3C(=O)N4C)cc2)cc1`: the Activity was determined as 93% in [1]; 95% in assay [2]; 99% in assay [3]; 89% in assay [4]; 94% in assay [5]; 64% in assay [6]. The Activity in assay [7] turned out to be 100%; in [8], 92%; in [9] it was 94%; in assay [10], 95%; in assay [11] it was 49%; in assay [12] it was 100%. Further, the Activity in assay [13] was 88%; in assay [14], 86%; in assay [15], 94%; in assay [16], 77%; in [17], 100%; in assay [18], 100%. The Activity in [19] and in assay [20] was 100% each time. Further, the IC50 in the assay with HeLa was below 0.001 µM; on Aurora kinase A, 0.044 µM.
